Measurements collected from several papers.
Compare with care: the assays were run in different laboratories.
Target: cGMP-dependent protein kinase 1 (PRKG1, Homo sapiens, UniProt Q13976)
Residues used in one study (Q13976 1-671): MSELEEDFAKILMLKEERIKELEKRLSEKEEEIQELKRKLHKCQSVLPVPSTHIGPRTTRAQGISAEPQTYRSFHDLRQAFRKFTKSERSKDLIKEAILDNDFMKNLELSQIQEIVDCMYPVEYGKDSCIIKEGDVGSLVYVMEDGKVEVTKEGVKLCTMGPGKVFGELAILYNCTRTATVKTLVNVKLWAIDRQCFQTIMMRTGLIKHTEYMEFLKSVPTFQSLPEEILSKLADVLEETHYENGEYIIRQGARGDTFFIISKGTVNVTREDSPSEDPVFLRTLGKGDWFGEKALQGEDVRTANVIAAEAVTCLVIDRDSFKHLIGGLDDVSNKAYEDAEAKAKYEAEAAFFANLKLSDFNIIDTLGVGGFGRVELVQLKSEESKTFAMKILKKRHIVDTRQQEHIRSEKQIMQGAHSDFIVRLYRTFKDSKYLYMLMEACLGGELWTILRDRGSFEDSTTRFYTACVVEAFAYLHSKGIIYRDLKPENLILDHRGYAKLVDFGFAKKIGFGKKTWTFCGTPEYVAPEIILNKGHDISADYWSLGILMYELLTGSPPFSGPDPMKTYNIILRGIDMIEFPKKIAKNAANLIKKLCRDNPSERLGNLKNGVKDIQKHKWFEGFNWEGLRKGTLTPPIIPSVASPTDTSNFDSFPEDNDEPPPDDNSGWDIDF

Structure (SMILES) | assay | setting | endpoint | value
CCCOc1ccc(OC)c(F)c1C(=O)c1ccc(C(=O)N[C@@H]2CNC[C@H]2NC(=O)c2ccc3[nH]ncc3c2)cc1 | enzyme activity, inhibitor | 0.1 µM | remaining activity | 15%
c1ccc(N2CCN(Cc3nc4ccccc4[nH]3)CC2)nc1 | binding, competition with immobilised ligand | 1 µM | remaining binding | 100%
CC(C)c1ccc(NC(=O)c2cccs2)c(-c2nc3ccccc3[nH]c2=O)c1 | enzyme activity, inhibitor | 1 µM | activity vs control | 123%
Cc1ccc(C(=O)NCc2ccsc2)cc1C#Cc1cn(C(C)C)c2ncnc(N)c12 | enzyme activity, inhibitor | 1 µM | activity vs control | 87%
COc1cc(Cl)c(C(=O)N[C@@H](CN[C@H]2CC[C@@H](N)CC2)Cc2ccc(C#N)cc2)cc1-c1ccc(CN[C@H](C)c2ccc(C)cc2)o1 | enzyme activity, inhibitor | 1 µM | remaining activity | 91%
CN(C)c1ncnc(-c2ccc3nc(Nc4cc(CN5CCN(C(=O)CC(F)(F)F)CC5)ccn4)[nH]c3c2)c1Cl | cell-free assay, competition with immobilised ligand | 1 µM | remaining binding | 94%
Cn1cnc(Br)c1C1=CN(c2ncnc3[nH]cnc23)CCS1 | enzyme activity, inhibitor, radiometric | 50 nM | inhibition | 72.1%
CNC(=O)c1cc(Oc2ccc(NC(=O)Nc3ccc(Cl)c(C(F)(F)F)c3)cc2)ccn1 | enzyme activity, inhibitor | 10 µM | inhibition | -2%
CCOc1cc(-c2nncn2C)ccc1Nc1ncc2cc(C)nc(NCC(C)(C)C)c2n1 | enzyme activity, inhibitor, FRET | 1 µM | inhibition | < 15%
CC/C(=N\NC(=O)NCc1cccc(O)c1)c1ccc(O)c(C)c1O | enzyme activity, inhibitor | 0.1 µM | inhibition | 55.7%
Cc1cnc(NC2CCOCC2)nc1-n1cnc(C(=O)NC(CN)c2cc(F)cc(Cl)c2)c1 (centres unmarked) | enzyme activity, inhibitor, radiometric | 1 µM | remaining activity | 100%
O=C(Nc1cccnn1)N1CCC(=Cc2cccc(Oc3ccc(C(F)(F)F)cn3)c2)CC1 | cell-free assay, competition with immobilised ligand | 1 µM | remaining binding | 100%
CN1CC(Oc2cnc(C#N)cc2-c2ccn3nc(NC(=O)C4CC4)cc3c2)C1 | enzyme activity, inhibitor | 1 µM | inhibition | 2%
NS(=O)(=O)c1cc(NC(=O)Cc2ccccc2)ccc1Oc1cccc(Cl)c1 | cell-free assay, competition with immobilised ligand | 1 µM | remaining binding | 100%
CC(C)(C)c1nc(-c2cccc(NS(=O)(=O)c3c(F)cccc3F)c2F)c(-c2ccnc(N)n2)s1 | enzyme activity, inhibitor, radiometric | 1 µM | remaining activity | 96%
Cn1nc(C(=O)NCc2ccc(C(=O)O)cc2)cc1-c1ccc2[nH]ccc2c1 | cell-free assay, competition with immobilised ligand | 0.1 µM | remaining binding | 100%
COc1cc2ncnc(Nc3ccc(Oc4ccccc4)cc3C)c2cc1OC | enzyme activity, inhibitor | 1 µM | inhibition | 1%
